Results reported in ChEMBL document CHEMBL1221279, “Synthesis, biological evaluation, and structure-activity relationship study of novel cytotoxic aza-caffeic acid derivatives” (Bioorg Med Chem, 2010).

system: PC-3; test: Cytotoxicity against human PC3 cells after 72 hrs by MTT assay; format: functional, cell-based; conditions: PC-3, 72 h
Procedure, shortened: (§1)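 Cells grown in MEM with 10% fetal calf serum, penicillin and streptomycin at 37 °C, 5% CO2. Exponentially growing cells seeded in quadruplicate at 5 × 10³ per well and left 24 h before compounds (DMSO stocks) were added. After 72 h exposure, MTT added for 4 h at 37 °C, formazan dissolved in DMSO, read at 570 nm. IC50 read graphically from dose–response curves.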

Structure (SMILES) | IC50
CCCCCNC(=O)COC(=O)/C=C/c1ccc(O)c(O)c1 | 155 µM
COCOc1cc(/C=C/C(=O)OCC(=O)NN2CCOCC2)ccc1OCc1ccccc1 | > 200 µM
O=C(COC(=O)/C=C/c1ccc(O)c(O)c1)NN1CCOCC1 | > 200 µM
O=C(/C=C/c1ccccc1)N1CCN(Cc2ccc(Cl)c(Cl)c2)CC1 | 12.8 µM
COc1ccc(/C=C/C(=O)OCC(=O)Nc2ccc(Cl)cc2)cc1OC | > 200 µM
O=C(COC(=O)/C=C/c1ccc(O)c(O)c1)Nc1ccccc1 | > 200 µM

system: HeLa; test: Cytotoxicity against human HeLa cells after 72 hrs by MTT assay; format: functional, cell-based; conditions: not given; procedure, shortened: as §1

Structure (SMILES) | IC50
CCCCCNC(=O)COC(=O)/C=C/c1ccc(O)c(O)c1 | 187 µM
COCOc1cc(/C=C/C(=O)OCC(=O)NN2CCOCC2)ccc1OCc1ccccc1 | > 200 µM
O=C(COC(=O)/C=C/c1ccc(O)c(O)c1)NN1CCOCC1 | > 200 µM
O=C(/C=C/c1ccccc1)N1CCN(Cc2ccc(Cl)c(Cl)c2)CC1 | 73.9 µM
COc1ccc(/C=C/C(=O)OCC(=O)Nc2ccc(Cl)cc2)cc1OC | 45.4 µM
O=C(COC(=O)/C=C/c1ccc(O)c(O)c1)Nc1ccccc1 | > 200 µM

system: BGC-823; test: Cytotoxicity against human BGC823 cells after 72 hrs by MTT assay; format: functional, cell-based; conditions: BGC-823, 72 h; procedure, shortened: as §1

Structure (SMILES) | IC50
O=C(/C=C/c1ccccc1)N1CCN(Cc2ccc(Cl)c(Cl)c2)CC1 | 31.2 µM

system: HL-60; test: Cytotoxicity against human HL60 cells after 72 hrs by MTT assay; format: functional, cell-based; conditions: HL-60, 72 h; procedure, shortened: as §1

Structure (SMILES) | IC50
CCCCCNC(=O)COC(=O)/C=C/c1ccc(O)c(O)c1 | 97.4 µM
COCOc1cc(/C=C/C(=O)OCC(=O)NN2CCOCC2)ccc1OCc1ccccc1 | 50.4 µM
O=C(COC(=O)/C=C/c1ccc(O)c(O)c1)NN1CCOCC1 | > 200 µM
O=C(/C=C/c1ccccc1)N1CCN(Cc2ccc(Cl)c(Cl)c2)CC1 | 82.6 µM
COc1ccc(/C=C/C(=O)OCC(=O)Nc2ccc(Cl)cc2)cc1OC | 31.9 µM
O=C(COC(=O)/C=C/c1ccc(O)c(O)c1)Nc1ccccc1 | 30.3 µM

system: K562; test: Cytotoxicity against human K562 cells after 72 hrs by MTT assay; format: functional, cell-based; conditions: K562, 72 h; procedure, shortened: as §1

Structure (SMILES) | IC50
CCCCCNC(=O)COC(=O)/C=C/c1ccc(O)c(O)c1 | 121 µM
COCOc1cc(/C=C/C(=O)OCC(=O)NN2CCOCC2)ccc1OCc1ccccc1 | 32.4 µM
O=C(COC(=O)/C=C/c1ccc(O)c(O)c1)NN1CCOCC1 | 56.8 µM
O=C(/C=C/c1ccccc1)N1CCN(Cc2ccc(Cl)c(Cl)c2)CC1 | 14.1 µM
COc1ccc(/C=C/C(=O)OCC(=O)Nc2ccc(Cl)cc2)cc1OC | 60.2 µM
O=C(COC(=O)/C=C/c1ccc(O)c(O)c1)Nc1ccccc1 | > 200 µM

system: KB; test: Cytotoxicity against human KB cells after 72 hrs by MTT assay; format: functional, cell-based; conditions: not given; procedure, shortened: as §1

Structure (SMILES) | IC50
O=C(/C=C/c1ccccc1)N1CCN(Cc2ccc(Cl)c(Cl)c2)CC1 | 20.7 µM

system: not listed separately; test: Cytotoxicity against human HO8910 cells after 72 hrs by MTT assay; format: functional, cell-based; conditions: HO-8910, 72 h; procedure, shortened: as §1

Structure (SMILES) | IC50
O=C(/C=C/c1ccccc1)N1CCN(Cc2ccc(Cl)c(Cl)c2)CC1 | 45.4 µM

system: not listed separately; test: Cytotoxicity against human ECA109 cells after 72 hrs by MTT assay; format: functional, cell-based; conditions: ECa-109, 72 h; procedure, shortened: as §1

Structure (SMILES) | IC50
CCCCCNC(=O)COC(=O)/C=C/c1ccc(O)c(O)c1 | 131 µM
COCOc1cc(/C=C/C(=O)OCC(=O)NN2CCOCC2)ccc1OCc1ccccc1 | 143 µM
O=C(COC(=O)/C=C/c1ccc(O)c(O)c1)NN1CCOCC1 | > 200 µM
O=C(/C=C/c1ccccc1)N1CCN(Cc2ccc(Cl)c(Cl)c2)CC1 | 17 µM
COc1ccc(/C=C/C(=O)OCC(=O)Nc2ccc(Cl)cc2)cc1OC | 81.9 µM
O=C(COC(=O)/C=C/c1ccc(O)c(O)c1)Nc1ccccc1 | > 200 µM

system: A549; test: Cytotoxicity against human A549 cells after 72 hrs by MTT assay; format: functional, cell-based; conditions: A549, 72 h; procedure, shortened: as §1

Structure (SMILES) | IC50
O=C(/C=C/c1ccccc1)N1CCN(Cc2ccc(Cl)c(Cl)c2)CC1 | 173 µM

system: not listed separately; test: Cytotoxicity against human LS 174T cells after 72 hrs by MTT assay; format: functional, cell-based; conditions: LS174T; procedure, shortened: as §1

Structure (SMILES) | IC50
CCCCCNC(=O)COC(=O)/C=C/c1ccc(O)c(O)c1 | 69.4 µM
COCOc1cc(/C=C/C(=O)OCC(=O)NN2CCOCC2)ccc1OCc1ccccc1 | > 200 µM
O=C(COC(=O)/C=C/c1ccc(O)c(O)c1)NN1CCOCC1 | > 200 µM
O=C(/C=C/c1ccccc1)N1CCN(Cc2ccc(Cl)c(Cl)c2)CC1 | 34.1 µM
COc1ccc(/C=C/C(=O)OCC(=O)Nc2ccc(Cl)cc2)cc1OC | > 200 µM
O=C(COC(=O)/C=C/c1ccc(O)c(O)c1)Nc1ccccc1 | 117 µM

system: not listed separately; test: Cytotoxicity against human Bel7404 cells after 72 hrs by MTT assay; format: functional, cell-based; conditions: BEL-7404, 72 h; procedure, shortened: as §1

Structure (SMILES) | IC50
CCCCCNC(=O)COC(=O)/C=C/c1ccc(O)c(O)c1 | > 200 µM
COCOc1cc(/C=C/C(=O)OCC(=O)NN2CCOCC2)ccc1OCc1ccccc1 | > 200 µM
O=C(COC(=O)/C=C/c1ccc(O)c(O)c1)NN1CCOCC1 | > 200 µM
O=C(/C=C/c1ccccc1)N1CCN(Cc2ccc(Cl)c(Cl)c2)CC1 | 44.8 µM
COc1ccc(/C=C/C(=O)OCC(=O)Nc2ccc(Cl)cc2)cc1OC | 120 µM
O=C(COC(=O)/C=C/c1ccc(O)c(O)c1)Nc1ccccc1 | > 200 µM

system: CNE; test: Cytotoxicity against human CNE cells after 72 hrs by MTT assay; format: functional, cell-based; conditions: not given; procedure, shortened: as §1

Structure (SMILES) | IC50
CCCCCNC(=O)COC(=O)/C=C/c1ccc(O)c(O)c1 | 170 µM
COCOc1cc(/C=C/C(=O)OCC(=O)NN2CCOCC2)ccc1OCc1ccccc1 | > 200 µM
O=C(COC(=O)/C=C/c1ccc(O)c(O)c1)NN1CCOCC1 | > 200 µM
O=C(/C=C/c1ccccc1)N1CCN(Cc2ccc(Cl)c(Cl)c2)CC1 | > 200 µM
COc1ccc(/C=C/C(=O)OCC(=O)Nc2ccc(Cl)cc2)cc1OC | > 200 µM
O=C(COC(=O)/C=C/c1ccc(O)c(O)c1)Nc1ccccc1 | > 200 µM
